Data set [1] addresses Hepatitis C virus serine protease, NS3/NS4A (Hepatitis C virus, UniProt A3EZI9+D2K2A8, R155K). The data set is described as follows: Inhibition of HCV NS3/4A protease R155K mutant using Ac-DED(Edans)EEAbu-psi[COO]ASK(Dabcyl)-NH2 as substrate by FRET assay. Also on record: species or system Hepacivirus hominis.
Data set [2] has as its target Hepatitis C virus serine protease, NS3/NS4A (Hepatitis C virus, UniProt A3EZI9+D2K2A8). The data set is described as follows: Inhibition of HCV genotype 1a NS3/4A protease using Ac-DED(Edans)EEAbu-psi[COO]ASK(Dabcyl)-NH2 as substrate by FRET assay. Also on record: species or system Hepatitis C virus subtype 1a. The method, boiled down: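 Full-length NS3/4A (protease–helicase/NTPase, genotype 1a) measured by FRET. Buffer: 50 mM HEPES pH 7.5, 10 mM DTT, 40% glycerol, 0.1% n-octyl-β-D-glucoside, 3.3% DMSO. Ki values derived.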

Data set [3] can be described thus: Apparent permeability from apical to basolateral side in human Caco2 cells. Type of data set: ADME, cell-based. The following applies: Caco-2. The method, boiled down: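 Caco-2 monolayers on polycarbonate filter inserts, cells kept in 90% air/10% CO2. Compound diluted from 10 mM DMSO stock to 10 µM (final DMSO 0.1%) in FASSIF pH 7.4 on apical donor side. Receiver is HBSS pH 7.4 with 1% (w/v) BSA. Run at 37 °C with 500 rpm stirring. Receiver sampled at 15, 30 and 60 min, donor sampled at 60 min for mass balance. Membrane integrity checked afterwards, LC/MS/MS read-out, at least triplicates.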

The target of data set [4] is Hepatitis C virus serine protease, NS3/NS4A (Hepatitis C virus, UniProt A3EZI9+D2K2A8, D168V). The data set is described as follows: Inhibition of HCV NS3/4A protease D168V mutant using Ac-DED(Edans)EEAbu-psi[COO]ASK(Dabcyl)-NH2 as substrate by FRET assay. More on the design: species or system Hepacivirus hominis.
The test system of data set [5] is Liver microsome. The data set is described as follows: Intrinsic clearance in human liver microsomes preincubated for 5 mins by LC/MS/MS analysis. Type of data set: ADME. The following applies: microsomes, 5 min. An outline of the steps:
(§1)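 Compound at 1 µM preincubated 5 min at 37 °C with pooled human liver microsomes (0.5 mg/mL) in 0.1 M potassium phosphate pH 7.4. Reaction started with NADPH (1 mM final) and stopped at 0, 5, 15 and 40 min with ice-cold acetonitrile containing internal standard. LC/MS/MS read-out. ln(% remaining) regressed linearly on time; t1/2 and Clint derived assuming first-order kinetics. Dextromethorphan (3 µM) and midazolam (5 µM) served as CYP2D6/CYP3A4 controls.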

The test system of data set [6] is Liver microsome. The data set is described as follows: Half life in human liver microsomes preincubated for 5 mins by LC/MS/MS analysis. Type of data set: ADME. The following applies: microsomes. An outline of the steps: as §1
A general note: Microsomes from liver hold many membrane-bound enzymes, among them those of drug oxidation.

The target in data set [7] is Hepatitis C virus serine protease, NS3/NS4A (Hepatitis C virus, UniProt A3EZI9+D2K2A8, A156T). The data set is described as follows: Inhibition of HCV NS3/4A protease A156T mutant using Ac-DED(Edans)EEAbu-psi[COO]ASK(Dabcyl)-NH2 as substrate by FRET assay. Also on record: species or system Hepacivirus hominis.
For the next data set, the system named is Hepatitis C virus. The data set is described as follows: Antiviral activity against HCV genotype 1b infected in human Huh-7 cells by firefly luciferase assay. Type of data set: functional, cell-based, Hepacivirus hominis. The method, boiled down:
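Huh-7 cells carrying a subgenomic HCV genotype 1b replicon with firefly luciferase reporter; EC50 derived from luciferase signal.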

Turning to `COc1cc(Oc2ccc(C3NC(=O)[C@H](NC(=O)OC(C)(C)C)CCCCC/C=C/CCCS(=O)(=O)NC(=O)c4ccccc4NC3=O)cc2)nc(-c2ccccc2)n1` (single isomer, unassigned; diastereomer 2), the Ki (usually a dissociation constant, usually derived from enzyme kinetics or from competition with a known ligand) in data set [1] stood at 220 nM; in data set [2], 80 nM; in data set [4], 600 nM; in data set [7], 160 nM. Further, the Papp (usually a coefficient for how fast a substance crosses the barrier) in data set [3] is 0.15 ×10⁻⁶ cm/s. This molecule returned a microsomal intrinsic clearance in the data set on Liver microsome [5] of 137 µL/min/mg. The molecule also displayed a t1/2 in the data set on Liver microsome [6] of 10 min. In addition, in the data set with Hepatitis C virus, the midpoint of the response, the EC50, lay at 15000 nM.

For the origin of these results see ChEMBL document CHEMBL3352136, “Vinylated linear P2 pyrimidinyloxyphenylglycine based inhibitors of the HCV NS3/4A protease and corresponding macrocycles” (Bioorg Med Chem, 2014).
